The source made the active and inactive calls. The calls are words filed in the database; no cut-off is given here.
Key:
[1] = Growth inhibition of human WM115 cells expressing high levels of S100-B by SYBR Green based fluorescence method; assay type: functional, cell-based; settings: WM-115
[2] = Growth inhibition of human WM115 cells expressing low levels of S100-B by SYBR Green based fluorescence method; assay type: functional, cell-based; settings: WM-115
[3] = target: T1, Protein S100-B (Rattus norvegicus) (UniProt P04631); assay: Displacement of TAMRA-TRTK12 from recombinant rat calcium loaded S100-B at <1 mM by fluorescence polarization competition assay
T1 sequence (whole entry): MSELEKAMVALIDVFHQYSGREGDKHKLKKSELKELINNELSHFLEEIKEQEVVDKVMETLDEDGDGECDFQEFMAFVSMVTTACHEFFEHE

Protein S100-B [4] = target: T2, Protein S100-B (Rattus norvegicus, UniProt P04631); assay: Displacement of TAMRA-TRTK12 from recombinant rat calcium loaded S100-B by fluorescence polarization competition assay
T2 sequence (P04631 whole entry): T1 sequence (whole entry)

Protein S100-B [5] = target: T2, Protein S100-B; assay: Displacement of TAMRA-TRTK12 from recombinant rat calcium loaded S100-B by […] analysis
Protein S100-B [6] = target: T2, Protein S100-B; assay: Binding affinity to recombinant rat calcium loaded S100-B by isothermal titration calorimetry
Protein S100-B [7] = target: T2, Protein S100-B; assay: Binding affinity to recombinant rat calcium loaded S100-B by fluorescence spectrophotometric analysis
Summary of the method: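 Competition fluorescence polarization against 10 nM TAMRA-labelled TRTK12 peptide (CapZ residues 265–276) with 1 µM Ca2+-loaded rat S100B. Buffer: 50 mM HEPES pH 7.2, 100 mM KCl, 15 mM NaCl, 10 mM CaCl2, 0.01% Triton X-100, 0.5% DMSO. Compounds titrated from the highest concentration possible. Read at room temperature (ex 544/em 590 nm). KD calculated from the IC50 using the Nikolovska-Coleska equation.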

Row | SMILES | Activity [3] | IC50 (Protein S100-B [4]) [µM] | Kd (Protein S100-B [5]) [µM] | Kd (Protein S100-B [6]) [µM] | Kd (Protein S100-B [7]) [µM] | EC50 [1] [µM] | EC50 [2] [µM]
1 | c1cc(C2=NCCCN2)ccc1OCCCCCCOc1ccc(C2=NCCCN2)cc1 | inactive | – | – | – | – | 44.1 | 42.7
2 | N=C(N)c1ccc(OCCCCCCCOc2ccc(C(=N)N)cc2)cc1 [HEPTAMIDINE] | – | – | – | – | – | 11.5 | 25.6
3 | c1cc(C2=NCCCCN2)ccc1OCCCCCCCOc1ccc(C2=NCCCCN2)cc1 | inactive | – | – | – | – | 7.8 | 9.2
4 | c1cc(C2=NCCCN2)ccc1OCCCCCCCOc1ccc(C2=NCCCN2)cc1 | inactive | – | – | – | – | 612 | 289
5 | c1cc(C2=NCCN2)ccc1OCCCCCCCCOc1ccc(C2=NCCN2)cc1 | inactive | – | – | – | – | 21.8 | 24.3
6 | c1cc(C2=NCCN2)ccc1OCCCCCCOc1ccc(C2=NCCN2)cc1 | inactive | – | – | – | – | 52 | 34.5
7 | N=C(N)c1ccc(OCCCCCCCCOc2ccc(C(=N)N)cc2)cc1 | – | – | – | – | – | 245 | 234
8 | c1cc(C2=NCCN2)ccc1OCCCCCCCOc1ccc(C2=NCCN2)cc1 | inactive | – | 203 | – | – | 32.2 | 21.2
9 | c1cc(C2=NCCCCN2)ccc1OCCCCCCCCOc1ccc(C2=NCCCCN2)cc1 | inactive | – | – | – | – | 5.4 | 4.8
10 | N=C(N)c1ccc(OCCCN(CCCOc2ccc(C(=N)N)cc2)Cc2ccccc2)cc1 | – | – | – | – | – | 51.8 | 41
11 | N=C(NC(=O)Nc1ccccc1)c1ccc(OCCCCCCCOc2ccc(C(=N)NC(=O)Nc3ccccc3)cc2)cc1 | – | – | – | – | – | 0.4 | 0.5
12 | CCCN(CCCOc1ccc(C(=N)N)cc1)CCCOc1ccc(C(=N)N)cc1 | – | – | – | – | – | 864 | 500

Further lines, with some results ahead:

Row | Activity [3] | IC50 (Protein S100-B [4]) [µM] | Kd (Protein S100-B [5]) [µM] | Kd (Protein S100-B [6]) [µM] | Kd (Protein S100-B [7]) [µM] | SMILES | EC50 [1] [µM] | EC50 [2] [µM]
13 | – | 66.6 | 6 | – | – | N=C(N)c1ccc(Oc2ccc(-c3cc4ccc(C(=N)N)cc4[nH]3)cc2)cc1 | < 1 | < 1
14 | inactive | – | – | – | – | c1cc(C2=NCCCCN2)ccc1OCCCCCOc1ccc(C2=NCCCCN2)cc1 | 20 | 19
15 | inactive | – | – | – | – | c1cc(C2=NCCN2)ccc1OCCCCCOc1ccc(C2=NCCN2)cc1 | 56.2 | 38.9
16 | inactive | – | – | – | – | c1cc(C2=NCCCN2)ccc1OCCCCCCCCOc1ccc(C2=NCCCN2)cc1 | 24.8 | 37.9
17 | inactive | – | – | – | – | c1cc(C2=NCCCCN2)ccc1OCCCCCCOc1ccc(C2=NCCCCN2)cc1 | 264 | 301
18 | inactive | – | – | – | – | c1cc(C2=NCCCN2)ccc1OCCCCCOc1ccc(C2=NCCCN2)cc1 | 203 | 284
19 | – | 6.7 | 0.5 | – | – | N=C(NCCCCCCCN)c1ccc(OCCCCCCCOc2ccc(C(=N)NCCCCCCCN)cc2)cc1 | 24.3 | 25.4
20 | – | – | – | 50 | 44 | N=C(N)c1ccc(OCCCCCOc2ccc(C(=N)N)cc2)cc1 [PENTAMIDINE] | 16.3 | 16.7
21 | – | 982 | 89.5 | – | – | CNC(=O)NC(=N)c1ccc(OCCCCCCCOc2ccc(C(=N)NC(=O)NC)cc2)cc1 | 131 | 146
22 | – | 18.3 | 1.6 | – | – | N=C(NCCCCCCCN)c1ccc(OCCCCCCCCOc2ccc(C(=N)NCCCCCCCN)cc2)cc1 | 46.3 | 45.8
23 | – | 51.1 | 4.6 | – | – | N=C(NCCCCCN)c1ccc(OCCCCCOc2ccc(C(=N)NCCCCCN)cc2)cc1 | – | –

From ChEMBL document CHEMBL3763147, “Small Molecule Inhibitors of Ca(2+)-S100B Reveal Two Protein Conformations” (J Med Chem, 2016)
